Structures are written as SMILES.

For three molecules, fold change (FC) and inhibition results are on record in ChEMBL document CHEMBL5653631, “A Potent and Selective ULK1 Inhibitor Suppresses Autophagy and Sensitizes Cancer Cells to Nutrient Stress” (iScience, 2018).

The target in assay [1] is Serine/threonine-protein kinase PAK 1 (Homo sapiens) (UniProt Q13153). The assay can be described thus: Inhibition of human recombinant PAK1 at 40 nM related to control ULK1.
Assay [2] has as its target Misshapen-like kinase 1 (Homo sapiens) (UniProt Q8N4C8). As to the kind of experiment: Inhibition of human recombinant MINK at 40 nM related to control ULK1.
Assay [3] addresses Serine/threonine-protein kinase SBK1 (Homo sapiens) (UniProt Q52WX2). The assay can be described thus: Inhibition of human recombinant SBK1 at 40 nM in presence of ATP by radiometric assay relative to control.
Assay [4] has as its target Homeodomain-interacting protein kinase 1 (Homo sapiens) (UniProt Q86Z02). As to the kind of experiment: Inhibition of human recombinant HIPK1 at 500 nM related to control ULK1.
The target in assay [5] is RAF proto-oncogene serine/threonine-protein kinase (Homo sapiens) (UniProt P04049). As to the kind of experiment: Inhibition of human recombinant RAF1 at 500 nM related to control ULK1.
Chain of RAF proto-oncogene serine/threonine-protein kinase (Homo sapiens) (P04049 whole entry, canonical isoform): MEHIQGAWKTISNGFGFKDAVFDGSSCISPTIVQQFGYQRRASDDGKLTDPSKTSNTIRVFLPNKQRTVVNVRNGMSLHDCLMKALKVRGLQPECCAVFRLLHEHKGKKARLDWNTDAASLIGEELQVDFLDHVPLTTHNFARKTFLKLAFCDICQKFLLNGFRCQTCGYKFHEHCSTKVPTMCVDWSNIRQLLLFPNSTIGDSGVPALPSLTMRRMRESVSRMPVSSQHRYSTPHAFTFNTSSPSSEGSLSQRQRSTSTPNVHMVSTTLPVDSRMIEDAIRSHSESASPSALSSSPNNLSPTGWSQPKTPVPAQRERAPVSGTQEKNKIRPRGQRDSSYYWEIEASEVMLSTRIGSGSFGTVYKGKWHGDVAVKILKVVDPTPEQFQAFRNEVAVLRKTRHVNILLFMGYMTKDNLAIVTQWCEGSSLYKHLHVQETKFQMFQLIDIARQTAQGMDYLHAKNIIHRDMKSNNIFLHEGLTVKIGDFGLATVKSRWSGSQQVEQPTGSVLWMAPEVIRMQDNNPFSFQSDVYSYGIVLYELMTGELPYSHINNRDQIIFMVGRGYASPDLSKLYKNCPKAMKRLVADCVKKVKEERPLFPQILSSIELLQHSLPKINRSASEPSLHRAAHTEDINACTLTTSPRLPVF
For assay [6], the target named is Phosphorylase b kinase gamma catalytic chain, skeletal muscle/heart isoform (Homo sapiens) (UniProt Q16816). The assay can be described thus: Inhibition of human recombinant PHKg1 at 500 nM in presence of ATP by radiometric assay relative to control.
Chain of Phosphorylase b kinase gamma catalytic chain, skeletal muscle/heart isoform (Homo sapiens) (Q16816 whole entry, looked up, canonical isoform): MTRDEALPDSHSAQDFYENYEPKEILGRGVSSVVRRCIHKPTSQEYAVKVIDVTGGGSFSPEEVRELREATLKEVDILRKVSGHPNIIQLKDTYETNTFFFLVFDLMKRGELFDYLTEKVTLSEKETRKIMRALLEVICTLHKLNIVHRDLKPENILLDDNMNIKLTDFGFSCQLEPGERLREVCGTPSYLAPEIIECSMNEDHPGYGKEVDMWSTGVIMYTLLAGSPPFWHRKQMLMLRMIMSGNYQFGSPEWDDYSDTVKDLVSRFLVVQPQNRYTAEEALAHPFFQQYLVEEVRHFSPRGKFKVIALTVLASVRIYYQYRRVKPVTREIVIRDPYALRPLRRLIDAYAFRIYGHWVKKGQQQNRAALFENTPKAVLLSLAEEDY
The target in assay [7] is RAC-alpha serine/threonine-protein kinase (Homo sapiens) (UniProt P31749). The assay can be described thus: Inhibition of human recombinant AKT1 at 500 nM in presence of ATP by radiometric assay relative to control. An outline of the steps: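 Panel of 327 recombinant human kinases in radiometric activity assays, each screened in duplicate at a single inhibitor concentration; percent activity remaining relative to vehicle control, percent inhibition taken as 100 minus activity remaining.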
Chain of RAC-alpha serine/threonine-protein kinase (Homo sapiens) (P31749 whole entry): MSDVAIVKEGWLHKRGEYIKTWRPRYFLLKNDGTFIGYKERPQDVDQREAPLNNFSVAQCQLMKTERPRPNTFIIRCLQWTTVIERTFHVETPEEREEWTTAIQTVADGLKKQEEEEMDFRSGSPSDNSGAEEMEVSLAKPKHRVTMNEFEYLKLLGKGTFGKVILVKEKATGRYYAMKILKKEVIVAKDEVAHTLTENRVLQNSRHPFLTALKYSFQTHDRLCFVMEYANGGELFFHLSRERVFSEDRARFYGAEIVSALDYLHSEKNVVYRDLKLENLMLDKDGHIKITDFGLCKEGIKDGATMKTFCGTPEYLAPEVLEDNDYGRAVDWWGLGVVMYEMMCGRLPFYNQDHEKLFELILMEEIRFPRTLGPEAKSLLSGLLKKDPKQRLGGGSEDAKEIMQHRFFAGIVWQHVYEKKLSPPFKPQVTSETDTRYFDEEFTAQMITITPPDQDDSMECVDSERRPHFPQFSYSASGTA

The target in assay [8] is T1, Mitogen-activated protein kinase kinase kinase 7 (Homo sapiens) (UniProt O43318).
T1 sequence (whole entry): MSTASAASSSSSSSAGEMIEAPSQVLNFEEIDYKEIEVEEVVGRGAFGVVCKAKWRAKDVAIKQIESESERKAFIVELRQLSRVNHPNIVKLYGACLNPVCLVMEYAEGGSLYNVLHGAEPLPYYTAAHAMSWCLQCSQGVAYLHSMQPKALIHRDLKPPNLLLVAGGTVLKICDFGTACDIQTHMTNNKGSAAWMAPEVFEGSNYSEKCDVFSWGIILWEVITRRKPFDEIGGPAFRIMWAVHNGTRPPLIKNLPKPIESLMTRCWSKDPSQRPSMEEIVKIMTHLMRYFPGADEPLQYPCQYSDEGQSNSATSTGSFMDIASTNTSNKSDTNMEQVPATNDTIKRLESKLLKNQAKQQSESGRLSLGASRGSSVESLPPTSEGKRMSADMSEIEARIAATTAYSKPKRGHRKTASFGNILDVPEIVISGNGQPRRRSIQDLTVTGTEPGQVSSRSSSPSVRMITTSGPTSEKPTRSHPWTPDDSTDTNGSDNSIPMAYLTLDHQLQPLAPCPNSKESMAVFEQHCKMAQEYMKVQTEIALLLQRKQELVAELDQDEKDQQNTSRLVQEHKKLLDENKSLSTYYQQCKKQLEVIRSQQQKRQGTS
The assay can be described thus: Inhibition of human recombinant TAK1 at 15 nM related to control ULK1.

Assay [9] has as its target Ephrin type-A receptor 5 (Homo sapiens) (UniProt P54756). The assay can be described thus: Inhibition of human recombinant EphA5 at 15 nM related to control ULK1.
Assay [10] deals with T2, Ephrin type-B receptor 3 (Homo sapiens) (UniProt P54753).
T2 sequence (whole entry): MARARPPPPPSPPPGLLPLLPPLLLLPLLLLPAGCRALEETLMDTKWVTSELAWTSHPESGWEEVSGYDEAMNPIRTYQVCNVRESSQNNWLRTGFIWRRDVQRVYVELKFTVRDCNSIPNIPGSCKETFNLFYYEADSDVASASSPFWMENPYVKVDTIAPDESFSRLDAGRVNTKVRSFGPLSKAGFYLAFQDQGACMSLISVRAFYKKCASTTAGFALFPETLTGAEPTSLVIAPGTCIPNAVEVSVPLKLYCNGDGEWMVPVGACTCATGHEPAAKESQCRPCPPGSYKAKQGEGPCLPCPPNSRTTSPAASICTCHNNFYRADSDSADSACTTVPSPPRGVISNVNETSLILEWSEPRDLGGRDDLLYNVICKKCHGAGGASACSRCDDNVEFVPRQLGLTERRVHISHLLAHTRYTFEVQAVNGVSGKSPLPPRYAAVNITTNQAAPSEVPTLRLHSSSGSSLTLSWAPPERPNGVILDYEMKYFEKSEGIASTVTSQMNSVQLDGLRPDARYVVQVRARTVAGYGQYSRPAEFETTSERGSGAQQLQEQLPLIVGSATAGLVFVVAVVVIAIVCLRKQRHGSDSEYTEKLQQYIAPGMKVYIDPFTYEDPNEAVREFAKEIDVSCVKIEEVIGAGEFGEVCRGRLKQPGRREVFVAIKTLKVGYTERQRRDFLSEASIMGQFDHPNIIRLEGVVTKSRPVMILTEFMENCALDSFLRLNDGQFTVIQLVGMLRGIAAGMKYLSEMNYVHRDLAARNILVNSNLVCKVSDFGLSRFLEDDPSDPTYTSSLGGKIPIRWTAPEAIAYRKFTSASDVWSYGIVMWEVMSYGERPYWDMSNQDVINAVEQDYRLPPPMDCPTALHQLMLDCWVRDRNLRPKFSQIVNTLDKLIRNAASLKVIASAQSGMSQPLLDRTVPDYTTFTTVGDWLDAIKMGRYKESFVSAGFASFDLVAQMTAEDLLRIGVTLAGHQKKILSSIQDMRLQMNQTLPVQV
The assay can be described thus: Inhibition of human recombinant EphB3 at 15 nM related to control ULK1.

The target in assay [11] is Insulin-like growth factor 1 receptor (Homo sapiens) (UniProt P08069). The assay can be described thus: Inhibition of human recombinant IGF1R at 15 nM in presence of ATP by radiometric assay relative to control.

Chain of Ephrin type-A receptor 5 (Homo sapiens) (P54756 whole entry): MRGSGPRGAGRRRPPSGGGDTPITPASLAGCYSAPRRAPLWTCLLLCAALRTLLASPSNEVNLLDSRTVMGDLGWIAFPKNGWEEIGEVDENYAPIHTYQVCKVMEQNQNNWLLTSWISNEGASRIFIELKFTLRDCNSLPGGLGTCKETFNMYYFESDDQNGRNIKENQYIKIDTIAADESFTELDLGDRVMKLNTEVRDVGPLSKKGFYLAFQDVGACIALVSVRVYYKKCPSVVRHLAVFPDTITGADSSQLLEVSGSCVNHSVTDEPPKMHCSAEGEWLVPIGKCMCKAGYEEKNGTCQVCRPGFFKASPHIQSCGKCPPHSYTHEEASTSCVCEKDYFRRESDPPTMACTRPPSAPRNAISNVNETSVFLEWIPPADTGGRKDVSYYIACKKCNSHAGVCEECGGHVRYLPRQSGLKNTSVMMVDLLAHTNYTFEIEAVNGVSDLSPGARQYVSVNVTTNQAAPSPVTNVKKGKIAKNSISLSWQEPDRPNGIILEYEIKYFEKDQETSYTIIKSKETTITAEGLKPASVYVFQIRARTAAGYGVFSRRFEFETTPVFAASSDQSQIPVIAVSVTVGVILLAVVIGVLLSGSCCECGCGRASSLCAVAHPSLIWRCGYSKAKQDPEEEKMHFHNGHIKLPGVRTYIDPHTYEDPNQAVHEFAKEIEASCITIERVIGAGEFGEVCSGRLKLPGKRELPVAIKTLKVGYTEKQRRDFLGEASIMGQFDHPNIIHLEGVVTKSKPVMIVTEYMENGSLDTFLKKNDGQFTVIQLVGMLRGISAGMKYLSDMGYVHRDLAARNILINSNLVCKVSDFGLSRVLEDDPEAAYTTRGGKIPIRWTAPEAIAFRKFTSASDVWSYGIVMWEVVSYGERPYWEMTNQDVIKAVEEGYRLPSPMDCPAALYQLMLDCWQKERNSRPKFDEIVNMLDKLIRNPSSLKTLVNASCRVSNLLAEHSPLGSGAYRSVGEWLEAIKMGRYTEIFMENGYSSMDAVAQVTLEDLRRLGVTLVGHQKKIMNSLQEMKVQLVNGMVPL
Chain of Serine/threonine-protein kinase SBK1 (Homo sapiens) (Q52WX2 whole entry): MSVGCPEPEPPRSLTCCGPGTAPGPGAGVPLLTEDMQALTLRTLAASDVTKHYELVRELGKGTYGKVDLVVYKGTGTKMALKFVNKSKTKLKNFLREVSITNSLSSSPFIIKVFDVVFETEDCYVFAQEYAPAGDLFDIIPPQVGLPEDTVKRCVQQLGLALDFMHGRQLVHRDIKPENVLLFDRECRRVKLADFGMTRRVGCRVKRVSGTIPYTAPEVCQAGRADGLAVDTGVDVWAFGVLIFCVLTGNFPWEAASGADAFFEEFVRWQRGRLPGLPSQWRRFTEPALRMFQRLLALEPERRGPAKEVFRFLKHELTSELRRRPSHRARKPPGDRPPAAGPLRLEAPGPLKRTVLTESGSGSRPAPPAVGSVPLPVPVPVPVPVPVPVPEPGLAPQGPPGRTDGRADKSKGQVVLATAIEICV
Chain of Misshapen-like kinase 1 (Homo sapiens) (Q8N4C8 whole entry, looked up): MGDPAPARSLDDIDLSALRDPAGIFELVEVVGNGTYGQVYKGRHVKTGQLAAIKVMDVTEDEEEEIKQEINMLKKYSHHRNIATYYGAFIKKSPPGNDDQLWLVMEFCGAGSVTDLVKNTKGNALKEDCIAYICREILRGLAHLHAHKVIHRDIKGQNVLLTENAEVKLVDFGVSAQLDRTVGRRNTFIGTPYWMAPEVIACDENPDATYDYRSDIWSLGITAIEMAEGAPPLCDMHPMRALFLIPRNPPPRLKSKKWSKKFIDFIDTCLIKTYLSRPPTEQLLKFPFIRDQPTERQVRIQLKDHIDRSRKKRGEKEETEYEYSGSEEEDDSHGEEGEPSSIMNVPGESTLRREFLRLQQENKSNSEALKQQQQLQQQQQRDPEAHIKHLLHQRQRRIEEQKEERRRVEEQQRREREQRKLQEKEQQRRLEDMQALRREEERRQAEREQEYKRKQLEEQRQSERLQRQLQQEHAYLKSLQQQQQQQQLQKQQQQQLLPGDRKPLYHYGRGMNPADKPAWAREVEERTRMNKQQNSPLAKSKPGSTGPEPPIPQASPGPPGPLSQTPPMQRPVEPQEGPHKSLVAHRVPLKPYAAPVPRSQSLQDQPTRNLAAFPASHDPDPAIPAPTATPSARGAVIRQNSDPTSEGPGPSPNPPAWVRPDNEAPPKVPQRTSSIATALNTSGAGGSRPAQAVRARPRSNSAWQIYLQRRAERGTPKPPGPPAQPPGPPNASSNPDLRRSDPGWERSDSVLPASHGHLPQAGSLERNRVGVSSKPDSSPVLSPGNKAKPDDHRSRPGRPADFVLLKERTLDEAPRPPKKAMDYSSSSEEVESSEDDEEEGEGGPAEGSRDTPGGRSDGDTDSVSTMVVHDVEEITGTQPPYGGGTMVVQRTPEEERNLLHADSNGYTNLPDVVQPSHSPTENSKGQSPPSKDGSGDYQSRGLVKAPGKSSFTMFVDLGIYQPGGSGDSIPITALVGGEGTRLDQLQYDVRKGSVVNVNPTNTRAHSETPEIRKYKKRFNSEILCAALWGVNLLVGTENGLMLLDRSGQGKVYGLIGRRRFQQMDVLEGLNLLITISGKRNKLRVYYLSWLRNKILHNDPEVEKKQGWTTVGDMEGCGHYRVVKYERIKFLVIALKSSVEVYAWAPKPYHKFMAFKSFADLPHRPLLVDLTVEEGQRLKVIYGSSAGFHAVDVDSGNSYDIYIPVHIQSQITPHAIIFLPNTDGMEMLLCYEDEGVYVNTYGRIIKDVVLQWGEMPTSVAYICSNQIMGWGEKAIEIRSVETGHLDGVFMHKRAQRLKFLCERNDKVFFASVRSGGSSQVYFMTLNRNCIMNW
Chain of Serine/threonine-protein kinase PAK 1 (Homo sapiens) (Q13153 whole entry, looked up): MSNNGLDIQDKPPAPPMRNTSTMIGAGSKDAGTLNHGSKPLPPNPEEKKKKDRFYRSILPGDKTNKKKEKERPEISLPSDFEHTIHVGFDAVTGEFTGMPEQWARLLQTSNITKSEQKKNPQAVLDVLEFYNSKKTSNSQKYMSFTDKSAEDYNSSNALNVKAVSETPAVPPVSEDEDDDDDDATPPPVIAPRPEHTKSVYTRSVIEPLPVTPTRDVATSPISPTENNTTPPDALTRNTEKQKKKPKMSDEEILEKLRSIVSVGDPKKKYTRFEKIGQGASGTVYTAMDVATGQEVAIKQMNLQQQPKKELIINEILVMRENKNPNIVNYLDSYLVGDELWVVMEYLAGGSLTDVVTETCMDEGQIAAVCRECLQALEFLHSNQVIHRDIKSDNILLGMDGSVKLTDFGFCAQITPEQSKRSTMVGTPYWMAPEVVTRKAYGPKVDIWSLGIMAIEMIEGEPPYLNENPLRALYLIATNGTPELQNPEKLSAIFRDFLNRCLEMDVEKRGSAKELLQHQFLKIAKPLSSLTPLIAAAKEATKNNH

Take `O=C(N[C@@H](C1CC1)C(F)(F)F)c1cc(-c2cnn3cc(-c4ccc(F)cc4)cnc23)cs1`: the values for the fold change (FC) in [1] and in assay [2] were 0 and 0.1, respectively. Also, the inhibition (in general, how much of the control response was suppressed) in [3] turned out to be 0%.
For the molecule `CNC(=O)c1ccccc1Oc1nc(Nc2cc(OC)c(OC)c(OC)c2)ncc1Br`, the fold change (FC) in [4] is 0.04; in assay [5] it was 0.15. In addition, the inhibition worked out at 23% in [6] and 0% in [7].
For the molecule `CC(C)[C@H](NC(=O)c1cc(-c2cnn3cc(-c4ccc(OCCN5CCCCC5)cc4)cnc23)cs1)C(F)(F)F`, the fold change (FC) in assay [8] came to 0.01; in assay [9] it was 0; in assay [10] it was 0. Besides, the inhibition in [11] amounted to 0%.
